In ChEMBL document CHEMBL4257467, “Synthesis and pharmaceutical characterization of site specific mycophenolic acid-modified Xenopus glucagon-like peptide-1 analogs” (Medchemcomm, 2018):
Activity calls are given as the source filed them. *1 amine or outer side, *2 acyl side, *3 side chain or, on linkers, in order; H or OH if unused. Where a SMILES comes first, the peptide text is derived from it. Side-chain parts run from the residue outwards. The star is where a group is joined. Mycophenolyl = COc1c(C)c2c(c(O)c1C/C=C(\C)CCC(=O)*)C(=O)OC2; γGlu = O=C(O)[C@H](CCC(=O)[*:2])N[*:1]; 12Ado = NCCCCCCCCCCCC(=O)O; Ahx = NCCCCCC(=O)O

Tests used:
Mus musculus [1] = assay: Antidiabetic activity in Kunming mouse assessed as reduction in blood glucose AUC at 25 nmol/kg, ip pretreated for 30 mins followed by glucose-challenge and measured after 15 to 120 mins by IPGTT; format: functional, organism-based
Procedure, shortened: (§1)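 Male Kunming mice (20–25 g, n = 6) fasted overnight. Peptide or saline 25 nmol kg−1 ip at −30 min, ip glucose 2 g kg−1 at 0 min. Tail-vein blood glucose by glucometer at −30, 0, 15, 30, 60 and 120 min. Glucose AUC0–120min calculated; means ± SD.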

Mus musculus [2] = assay: Hypoglycemic activity in non-fasting C57BL/6J m+/+ Lepr db mouse assessed as rebound time from the lowest glucose level (12 mmol/L) to diabetic glucose level (>15 mmol/L) at 100 nmol/kg, ip by glucometric method; format: functional
Procedure, shortened: (§2)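 Non-fasting male db/db mice (30–40 g, 9 weeks, n = 6) with free food and water. Single ip dose at 0 h: liraglutide 25 nmol kg−1, test peptides 25 or 100 nmol kg−1, or saline. Blood glucose by glucometer at 0, 2, 4, 6, 12, 24, 48 h. Rebound time to >15 mmol L−1 and AUC0–48h derived; means ± SD.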

Mus musculus [3] = assay: Hypoglycemic activity in C57BL/6J m+/+ Lepr db mouse assessed as blood glucose level at 25 nmol/kg, ip pretreated for 30 mins followed by glucose challenge and measured after 15 mins by IPGTT; format: functional
Procedure, shortened: (§3)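 Male db/db mice (30–40 g, 9 weeks, n = 6) fasted 18 h. Saline or peptide 25 nmol kg−1 ip at −30 min, ip glucose 1 g kg−1 at 0 min. Tail-vein glucose by glucometer at −30, 0, 10, 15, 30, 45, 60, 120 min. Plasma insulin by mouse insulin ELISA. AUC0–120min for glucose and insulin calculated; means ± SD.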

Mus musculus [4] = assay: Hypoglycemic activity in non-fasting C57BL/6J m+/+ Lepr db mouse assessed as rebound time from the lowest glucose level (12 mmol/L) to diabetic glucose level (>15 mmol/L) at 25 nmol/kg, ip by glucometric method; format: functional; procedure, shortened: as §2
Albumin = Albumin (Homo sapiens, UniProt P02768); assay: Binding affinity to human serum albumin after 60 mins by ultrafiltration-based HPLC analysis; format: ADME; settings: human serum albumin, read-out: PB (converted)
Procedure, shortened: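 Peptide in PBS pH 7.4 (100 μg ml−1) mixed with HSA (10 mg ml−1 in PBS), incubated 60 min at 37 °C. Ultrafiltration through 30 kDa cutoff filter, 30 min at 3500 rpm. Free compound in filtrate by HPLC. Membrane adsorption checked (<4%). Repeated three times.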

Mus musculus [5] = assay: Antidiabetic activity in Kunming mouse assessed as reduction in blood glucose level at 25 nmol/kg, ip pretreated for 30 mins followed by glucose-challenge and measured after 15 to 120 mins by IPGTT; format: functional, organism-based; procedure, shortened: as §1
[6] = biological target: Glucagon-like peptide 1 receptor (Homo sapiens, UniProt P43220); assay: Agonist activity at human GLP1 receptor expressed in HEK293 cells assessed as increase in cAMP level after 30 mins by HTRF method; format: functional, cell-based
Procedure, shortened: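 HEK293 cells stably expressing human GLP-1 receptor, thawed, suspended in DMEM with 20 mM HEPES, 2 mM L-Glu, 0.5% FBS, 1% pen-strep. Compounds dissolved in DMSO, diluted in assay buffer to 1 × 10−13–1 × 10−6 M final, 30 min at 37 °C in 5% CO2. cAMP read by HTRF. EC50 as means ± SD of three individual experiments, n = 3.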

Mus musculus [7] = assay: Antidiabetic activity in C57BL/6J m+/+ Lepr db mouse assessed as plasma insulin level at 25 nmol/kg, ip pretreated for 30 mins followed by glucose challenge and measured after 15 mins by ELISA; format: functional; procedure, shortened: as §3
[8] = Half life in Sprague-Dawley rat plasma at 0.5 mL by LC-MS/MS analysis; format: ADME, cell-free; settings: Sprague-Dawley
Procedure, shortened: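 Plasma from male Sprague-Dawley rats (200–250 g). Peptide in PBS pH 7.4 added to initial 1000 ng ml−1 and incubated at 37 °C for 48 h. Samples at 2, 4, 8, 12, 24, 36, 48 h precipitated with acetonitrile containing 2% formic acid, centrifuged, analysed by LC-MS/MS in MRM mode. Degradation curves in triplicate.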

Mus musculus [9] = assay: Hypoglycemic activity in non-fasting C57BL/6J m+/+ Lepr db mouse assessed as reduction in blood glucose AUC (0 to 48 hrs) at 25 to 100 nmol/kg, ip by glucometric method; format: functional, organism-based; procedure, shortened: as §2
Mus musculus [10] = assay: Antidiabetic activity in C57BL/6J m+/+ Lepr db mouse assessed as increase in plasma insulin AUC (0 to 120 mins) at 25 nmol/kg, ip pretreated for 30 mins followed by glucose challenge by ELISA; format: functional, organism-based; procedure, shortened: as §3
Mus musculus [11] = assay: Antidiabetic activity in C57BL/6J m+/+ Lepr db mouse assessed as change in blood glucose level at 50 nmol/kg, ip administered once daily for 5 weeks followed by glucose challenge measured after 15 to 120 mins by IPGTT; format: functional, organism-based
Mus musculus [12] = assay: Antidiabetic activity in C57BL/6J m+/+ Lepr db mouse assessed as reduction in glycated hemoglobin level at 50 nmol/kg, ip administered once daily for 5 weeks relative to control; format: functional; design: scale not given: the % may be the effect or the level left
Mus musculus [13] = assay: Antidiabetic activity in C57BL/6J m+/+ Lepr db mouse assessed as serum total cholesterol level at 50 nmol/kg, ip administered once daily for 5 weeks (reference value: 6.5 +/- 0.4 mmol/L); format: functional
Mus musculus [14] = assay: Antidiabetic activity in C57BL/6J m+/+ Lepr db mouse assessed as increase in non-fasting plasma insulin levels at 50 nmol/kg, ip administered once daily for 5 weeks measured every 4 days during compound dosing; format: functional, organism-based
Mus musculus [15] = assay: Toxicity in C57BL/6J m+/+ Lepr db mouse assessed as HDL-cholesterol level at 50 nmol/kg, ip administered once daily for 5 weeks (reference value: 1.7 +/- 0.3 mmol/L); format: organism-based; settings: in vivo, 840 h
Mus musculus [16] = assay: Hypoglycemic activity in C57BL/6J m+/+ Lepr db mouse assessed as reduction in fasting blood glucose level at 25 nmol/kg, ip pretreated for 30 mins followed by glucose challenge at 6 hrs interval for 24 hrs and measured up to 3 hrs by OGTT; format: functional, organism-based
Procedure, shortened: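 Male db/db mice (30–40 g, 9 weeks, n = 6) fasted 18 h, given saline or peptide 25 nmol kg−1 ip at −0.5 h. Oral glucose 1.5 g kg−1 at 0 h, repeated every 6 h (6, 12, 18 h) over 24 h. Blood glucose by glucometer at 0, 0.25, 0.5, 1, 2 and 3 h after each load.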

Mus musculus [17] = assay: Antidiabetic activity in C57BL/6J m+/+ Lepr db mouse assessed as non-fasting blood glucose levels at 50 nmol/kg, ip administered once daily for 5 weeks measured every 4 days during compound dosing; format: functional
Mus musculus [18] = assay: Antidiabetic activity in C57BL/6J m+/+ Lepr db mouse assessed as reduction in body weight gain at 50 nmol/kg, ip administered once daily for 5 weeks measured every 4 days during compound dosing relative to control; format: functional; design: scale not given: the % may be the effect or the level left
Mus musculus [19] = assay: Antidiabetic activity in C57BL/6J m+/+ Lepr db mouse assessed as reduction in blood glucose AUC (0 to 120 mins) at 50 nmol/kg, ip administered once daily for 5 weeks followed by glucose challenge by IPGTT; format: functional, organism-based
Mus musculus [20] = assay: Hepatotoxicity in C57BL/6J m+/+ Lepr db mouse assessed as serum AST level at 50 nmol/kg, ip administered once daily for 5 weeks (reference value: 75 +/- 7.4 IU/L); format: toxicity, organism-based; settings: in vivo, 840 h
Mus musculus [21] = assay: Antidiabetic activity in C57BL/6J m+/+ Lepr db mouse assessed as reduction in food intake at 50 nmol/kg, ip administered once daily for 5 weeks measured every 4 days during compound dosing; format: functional, organism-based
Mus musculus [22] = assay: Hepatotoxicity in C57BL/6J m+/+ Lepr db mouse assessed as serum ALT level at 50 nmol/kg, ip administered once daily for 5 weeks (reference value: 61.4 +/- 10 IU/L); format: toxicity, organism-based; settings: in vivo, 840 h
Mus musculus [23] = assay: Antidiabetic activity in C57BL/6J m+/+ Lepr db mouse assessed as serum LDL-cholesterol level at 50 nmol/kg, ip administered once daily for 5 weeks (reference value: 2.2 +/- 0.3 mmol/L); format: functional
Mus musculus [24] = assay: Hypoglycemic activity in C57BL/6J m+/+ Lepr db mouse assessed as blood glucose AUC (0 to 120 mins) at 25 nmol/kg, ip pretreated for 30 mins followed by glucose challenge by IPGTT; format: functional, organism-based; procedure, shortened: as §3
Mus musculus [25] = assay: Antidiabetic activity in C57BL/6J m+/+ Lepr db mouse assessed as serum triglyceride level at 50 nmol/kg, ip administered once daily for 5 weeks (reference value: 2.3 +/- 0.3 mmol/L); format: functional

Chain of Glucagon-like peptide 1 receptor (P43220 whole entry): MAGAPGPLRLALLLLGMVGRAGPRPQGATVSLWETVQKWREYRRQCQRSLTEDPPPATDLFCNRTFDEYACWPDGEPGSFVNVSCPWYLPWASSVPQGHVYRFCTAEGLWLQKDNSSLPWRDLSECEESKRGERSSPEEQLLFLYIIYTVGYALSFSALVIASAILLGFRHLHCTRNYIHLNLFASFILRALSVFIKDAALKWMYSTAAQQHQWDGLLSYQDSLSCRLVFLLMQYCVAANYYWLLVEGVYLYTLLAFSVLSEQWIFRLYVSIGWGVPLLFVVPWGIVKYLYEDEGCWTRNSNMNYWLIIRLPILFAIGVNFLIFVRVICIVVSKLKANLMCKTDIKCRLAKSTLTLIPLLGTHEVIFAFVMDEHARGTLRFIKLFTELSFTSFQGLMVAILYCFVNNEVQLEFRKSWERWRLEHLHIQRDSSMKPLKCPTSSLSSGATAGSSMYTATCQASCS
Chain of Albumin (P02768 whole entry): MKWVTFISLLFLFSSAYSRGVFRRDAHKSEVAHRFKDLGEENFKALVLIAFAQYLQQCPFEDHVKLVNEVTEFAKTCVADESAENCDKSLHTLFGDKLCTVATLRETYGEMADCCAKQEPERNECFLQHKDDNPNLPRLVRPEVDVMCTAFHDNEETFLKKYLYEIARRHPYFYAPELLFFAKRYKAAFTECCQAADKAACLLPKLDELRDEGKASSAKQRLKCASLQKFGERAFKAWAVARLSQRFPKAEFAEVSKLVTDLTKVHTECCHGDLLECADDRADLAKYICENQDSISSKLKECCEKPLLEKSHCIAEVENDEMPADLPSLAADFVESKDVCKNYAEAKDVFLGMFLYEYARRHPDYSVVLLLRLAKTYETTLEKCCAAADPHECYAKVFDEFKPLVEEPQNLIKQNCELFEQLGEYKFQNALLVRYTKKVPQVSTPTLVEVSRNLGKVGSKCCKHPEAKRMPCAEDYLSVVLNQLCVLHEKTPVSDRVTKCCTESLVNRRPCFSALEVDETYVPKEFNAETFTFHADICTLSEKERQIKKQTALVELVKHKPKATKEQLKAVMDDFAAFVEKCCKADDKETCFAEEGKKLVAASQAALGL

## CC[C@H](C)[C@H](NC(=O)[C@H](CC(C)C)NC(=O)[C@H](Cc1c[nH]c2ccccc12)NC(=O)[C@H](CCC(=O)O)NC(=O)[C@@H](NC(=O)[C@H](Cc1ccccc1)NC(=O)[C@H](CCC(=O)O)NC(=O)[C@H](CCCCNC(=O)CC[C@H](NC(=O)CCCCCCCCCCCNC(=O)CC/C(C)=C/Cc1c(O)c2c(c(C)c1OC)COC2=O)C(=O)O)NC(=O)[C@H](C)NC(=O)[C@H](C)NC(=O)[C@H](CCC(=O)O)NC(=O)[C@H](CCC(=O)O)NC(=O)[C@H](CCC(=O)O)NC(=O)[C@H](CC(C)C)NC(=O)[C@H](Cc1ccc(O)cc1)NC(=O)[C@H](CCC(=O)O)NC(=O)[C@@H](NC(=O)[C@@H](NC(=O)[C@H](CC(=O)O)NC(=O)[C@H](CC(N)=O)NC(=O)[C@@H](NC(=O)[C@H](Cc1ccc(O)cc1)NC(=O)[C@@H](NC(=O)CNC(=O)[C@H](CCC(=O)O)NC(=O)CNC(=O)[C@@H](N)Cc1cnc[nH]1)[C@@H](C)O)[C@@H](C)O)C(C)C)[C@@H](C)O)[C@@H](C)CC)C(=O)N[C@@H](CCCCN)C(=O)NCC(=O)N[C@@H](CCCCN)C(=O)N1CCC[C@H]1C(=O)N[C@@H](CO)C(=O)N[C@@H](CO)C(=O)NCC(=O)N[C@@H](C)C(=O)N1CCC[C@H]1C(=O)N1CCC[C@H]1C(=O)N1CCC[C@H]1C(=O)N[C@@H](CO)C(=O)O (H-HGEGTYTNDVTEYLEEEAAK([γGlu-12Ado-Mycophenolyl])EFIEWLIKGKPSSGAPPPS-OH)
Mus musculus [1]
  Activity: Active
Mus musculus [2]
  Time: 30.4 h
Mus musculus [3]
  Activity: 1.24e+07 nmol/L
Mus musculus [4]
  Time: 18.9 h
Albumin
  fraction unbound at 1 h: 0.152
Mus musculus [5]
  Activity: Active
[6]
  EC50: 5.2 nM
Mus musculus [7]
  Activity: 16.5 mIU/L
[8]
  half-life: 34.2 h
Mus musculus [9]
  Activity: Active
Mus musculus [10]
  Activity: Active

## H-HGEGTYTNDVTEYLEEEAAK([γGlu-12Ado-Mycophenolyl])EFIEWLIKGKPSSGAPPSKKKKKK-OH
Mus musculus [1]
  Activity: Active
Mus musculus [2]
  Time: 38.4 h
Mus musculus [11]
  Activity: Active
Mus musculus [3]
  Activity: 1.07e+07 nmol/L
Mus musculus [4]
  Time: 23.8 h
Albumin
  fraction unbound at 1 h: 0.146
Mus musculus [5]
  Activity: Active
Mus musculus [12]
  Activity: 6.7%
Mus musculus [13]
  Activity: 4.5 mmol/L
Mus musculus [14]
  Activity: Active
[6]
  EC50: 3.1 nM
Mus musculus [15]
  Activity: 1.6 mmol/L
Mus musculus [7]
  Activity: 18 mIU/L
Mus musculus [16]
  Activity: Active
Mus musculus [17]
  Activity: 11.2 to 14.9 mmol/L
Mus musculus [18]
  Activity: 55%
Mus musculus [19]
  Activity: Active
Mus musculus [20]
  Activity: 62.4 IU/L
[8]
  half-life: 39.8 h
Mus musculus [21]
  Activity: Active
Mus musculus [9]
  Activity: Active
Mus musculus [22]
  Activity: 56.9 IU/L
Mus musculus [23]
  Activity: 1.4 mmol/L
Mus musculus [10]
  Activity: Active
Mus musculus [24]
  Activity: Active
Mus musculus [25]
  Activity: 1.4 mmol/L

## H-HGEGTYTNDVTEYLEEEAAK([γGlu-Ahx-Mycophenolyl])EFIEWLIKGKPSSGAPPSKKKKKK-OH
Mus musculus [1]
  Activity: Active
Albumin
  fraction unbound at 1 h: 0.361
Mus musculus [5]
  Activity: Active
[6]
  EC50: 2.8 nM
[8]
  half-life: 22.1 h

## SEMAGLUTIDE
Mus musculus [1]
  Activity: Active
Mus musculus [3]
  Activity: 1.1e+07 nmol/L
Mus musculus [5]
  Activity: Active
Mus musculus [7]
  Activity: 17.2 mIU/L
Mus musculus [10]
  Activity: Active
